How the values were obtained:
[1] = Minimum tolerated dose is the lethal dose for 10% normal mice for deaths during 21 days; type: ADME, organism-based; conditions: mouse, in vivo
Procedure, shortened: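 Tumor-free male BDF1 mice (18–22 g) received a broad dose range ip in 5% dimethyl sulfoxide-saline on days 1, 5 and 9. Deaths were recorded over 21 days. The LD10 (dose killing 10% of animals) was calculated from a plot of log-dose vs. percent mortality.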

[2] = tested on: P388; experiment: Inhibition of RNA synthesis was measured as the concentration required to cause 50% reduction (in 1h) in 2-[14C]uridine incorporation into acid precipitable material using P388 cells; type: functional, cell-based; conditions: Mus musculus, P388, 1 h
[3] = tested on: P388; experiment: Inhibition of DNA synthesis was measured as the concentration required to cause 50% reduction (in 1h) in methyl [3H]thymidine incorporation into acid precipitable material using P388 cells; type: functional, cell-based; conditions: Mus musculus
Procedure, shortened: (§1)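 P388 cells were exposed for 1 h. IC50 (µM) was taken as 50% reduction of methyl-[3H]thymidine (DNA) or 2-[14C]uridine (RNA) incorporation into acid-precipitable material. The ratio is IC50 DNA divided by IC50 RNA.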

[4] = Therapeutic index (MTD/MED) value of the compound; conditions: read-out: TI
[5] = IC50 DNA/IC50 RNA ratio of the compound; type: functional; procedure, shortened: as §1
[6] = organism: Rattus norvegicus; experiment: (§2) Compound tested for NADPH oxidation in rat hepatic mycrosomal incubation; type: functional
Procedure, shortened: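 Phenobarbital-induced rat liver microsomes (300 µg), 37 °C, no epinephrine; NADPH 0.4 mM added to sample cuvette only. A340 followed; % oxidation = (1 − A340/A'340)×100 vs cuvette not activated by microsomes; % stimulation = (drug rate − basal rate)/basal rate ×100. Drugs in 150 mM KCl-50 mM Tris pH 7.4; triplicate analyses, mean ± standard error.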

[7] = organism: Rattus norvegicus; experiment: (§3) Compound tested for adrenochrome formation in rat hepatic mycrosomal incubation; type: functional
Procedure, shortened: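 Superoxide read as adrenochrome from epinephrine (in 0.01 N HCl) with phenobarbital-induced rat liver microsomes (300 µg) at 37 °C; NADPH 0.4 mM added to sample cuvette after 1 min. Rate at 480 nm (ε 4.02 mM-1 cm-1); drug ≤100 µM in 150 mM KCl-50 mM Tris pH 7.4; % stimulation over basal rate; triplicate, mean ± standard error.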

[8] = organism: Rattus norvegicus; experiment: as §3; type: functional; remark: listed apart in the source
Procedure, shortened: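 Adrenochrome assay for superoxide: epinephrine in 0.01 N HCl plus 300 µg of phenobarbital-induced rat liver microsomes at 37 °C. NADPH 0.4 mM was added to the sample side 1 min later, and the rate was read at 480 nm (ε 4.02 mM−1 cm−1). Drugs were at ≤100 µM, made in 150 mM KCl–50 mM Tris, pH 7.4. Percent stimulation is over basal rate, in triplicate.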

[9] = organism: Rattus norvegicus; experiment: as §2; type: functional; remark: listed apart in the source
Procedure, shortened: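 Phenobarbital-induced male Sprague-Dawley rat liver microsomes were placed in both cuvettes, without epinephrine. NADPH 0.4 mM was added to the sample side only, and absorbance was read at 340 nm. Percent stimulation = (drug rate − basal)/basal × 100. Values are the average ± standard errors of triplicates.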

Compound `Cc1c2oc3c(C)c(O)c(N)c(C(=O)N[C@@H]4C(=O)N[C@H](C(C)C)C(=O)N5CCC[C@H]5C(=O)N(C)CC(=O)N(C)[C@@H](C(C)C)C(=O)O[C@@H]4C)c3nc-2c(C(=O)N[C@@H]2C(=O)N[C@H](C(C)C)C(=O)N3CCC[C@H]3C(=O)N(C)CC(=O)N(C)[C@@H](C(C)C)C(=O)O[C@@H]2C)cc1=O` has an MTD at 504 h [1] of 3.5 mg/kg, an IC50 [2] of 5.1 µM and an IC50 [3] of 5.1 µM. For the same compound, the selectivity ratio [4] was 13.
For `Cc1c2oc3c(C)c4oc(-c5ccccc5)nc4c(C(=O)N[C@H]4C(=O)N[C@@H](C(C)C)C(=O)N5CCC[C@H]5C(=O)NCC(=O)N(C)[C@H](C(C)C)C(=O)O[C@H]4C)c3nc-2c(C(=O)N[C@@H]2C(=O)N[C@H](C(C)C)C(=O)N3CCC[C@@H]3C(=O)NCC(=O)N[C@@H](C(C)C)C(=O)O[C@@H]2C)cc1=O`, the Ratio [5] was 1.78.
With `CCN(CC)C(=O)c1c2nc3c(C(=O)N(CC)CC)c(N)c(O)c(C)c3oc-2c(C)c(=O)c1N` the NADPH oxidation [6] was 8.9 nM min-1 (mg of protein)-1 and the adrenochrome formation [7] was 2.13 nM min-1 (mg of protein)-1.
In the case of `CCN(CC)C(=O)c1c2nc3c(C(=O)N(CC)CC)c4nc(C)oc4c(C)c3oc-2c(C)c(=O)c1N`, the adrenochrome formation [8] is reported as 2.13 nM min-1 (mg of protein)-1 and the NADPH oxidation [9] is reported as 8.9 nM min-1 (mg of protein)-1.
In the case of `Cc1c2oc3c(C)c(O)c(N)c(C(=O)N[C@@H]4C(=O)N[C@H](C(C)C)C(=O)N5CCC[C@H]5C(=O)N(C)CC(=O)N(C)[C@@H](C(C)C)C(=O)O[C@@H]4C)c3nc-2c(C(=O)N[C@@H]2C(=O)N[C@H](C(C)C)C(=O)N3CCC[C@H]3C(=O)N(C)CC(=O)N(C)[C@@H](C(C)C)C(=O)O[C@@H]2C)c(N)c1=O`, the MTD at 504 h [1] is reported as 2.4 mg/kg, the IC50 [2] is reported as 1.15 µM and the IC50 [3] is reported as 1.11 µM. For the same compound, the selectivity ratio [4] was 96.
With `Cc1nc2c(C(=O)N[C@H]3C(=O)N[C@@H](C(C)C)C(=O)N4CCC[C@H]4C(=O)N(C)CC(=O)N(C)[C@H](C(C)C)C(=O)O[C@H]3C)c3nc4c(C(=O)N[C@@H]5C(=O)N[C@H](C(C)C)C(=O)N6CCC[C@@H]6C(=O)N(C)CC(=O)N(C)[C@@H](C(C)C)C(=O)O[C@@H]5C)c(N)c(=O)c(C)c-4oc3c(C)c2o1` the Ratio [5] was 11.2.
Work on `Cc1c2oc3c(C)ccc(C(=O)N[C@@H]4C(=O)N[C@H](C(C)C)C(=O)N5CCC[C@@H]5C(=O)NCC(=O)N[C@@H](C(C)C)C(=O)O[C@@H]4C)c3nc-2c(C(=O)N[C@H]2C(=O)N[C@@H](C(C)C)C(=O)N3CCC[C@H]3C(=O)NCC(=O)N[C@H](C(C)C)C(=O)O[C@H]2C)c(N)c1=O` yielded a Ratio [5] of 22.4.
With `CCN(CC)C(=O)c1cc(=O)c(C)c2oc3c(C)c4oc(-c5ccccc5)nc4c(C(=O)N(CC)CC)c3nc1-2` the adrenochrome formation [8] was 2.13 nM min-1 (mg of protein)-1 and the NADPH oxidation [9] was 8.9 nM min-1 (mg of protein)-1.

Source: ChEMBL document CHEMBL1123113, “"Reverse" and "symmetrical" analogues of actinomycin D: metabolic activation and in vitro and in vivo tumor growth inhibitory activities” (J Med Chem, 1985)
